# Laboratory results: ChEMBL document CHEMBL3526062, “Role of human UDP-glucuronosyltransferases in the biotransformation of the triazoloacridinone and imidazoacridinone antitumor agents C-1305 and C-1311: highly selective substrates for UGT1A10” (Drug Metab Dispos, 2012)
# Legend:
# [1] = Drug metabolism in human colon microsomes assessed as glucuronidation activity at 0.1 mM for 60 mins in presence of 3 mM UDP-GlcUA; assay type: ADME, microsome; settings: 1 h, 100 µM
# In short: (§1)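 Microsomes from single donors (20 μg protein) incubated with 0.1 mM substrate and 3 mM UDP-GlcUA for 60 min at 37°C in Tris-HCl pH 7.4 buffer with 5 mM MgCl2, 5 mM saccharolactone and 2% DMSO. Glucuronide measured by HPLC; donor data summarized as box-and-whisker plots.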
# [2] = system: Liver microsome; test: Drug metabolism in human liver microsomes assessed as glucuronidation per mg of protein after 60 mins by Michaelis-Menten equation in presence of 3 mM UDP-GlcUA; assay type: ADME; settings: 1 h
# In short: (§2)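 Recombinant UGT membrane protein (5 μg; His-tagged UGT1A levels normalized by anti-His Western blot) or single-donor microsomes (20 μg) incubated with substrate 5–1000 μM and 3 mM UDP-GlcUA in […] pH 7.4, 5 mM MgCl2, 5 mM saccharolactone, 2% DMSO, 60 min, 37°C. Ethanol stop, centrifuged, HPLC-UV. Initial velocities fitted to Michaelis-Menten, Hill or substrate-inhibition models; three determinations.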
# [3] = molecular target: T1, UDP-glucuronosyltransferase 1A8 (Homo sapiens, UniProt Q9HAW9); test: Activity of human recombinant UGT1A8 expressed in baculovirus-infected Sf9 cells assessed as glucuronidation activity per mg of protein at 100 to 200 uM after 60 mins in presence of 3 mM UDP-GlcUA; assay type: ADME; settings: sf9, 1 h
# T1 sequence (Q9HAW9 whole entry): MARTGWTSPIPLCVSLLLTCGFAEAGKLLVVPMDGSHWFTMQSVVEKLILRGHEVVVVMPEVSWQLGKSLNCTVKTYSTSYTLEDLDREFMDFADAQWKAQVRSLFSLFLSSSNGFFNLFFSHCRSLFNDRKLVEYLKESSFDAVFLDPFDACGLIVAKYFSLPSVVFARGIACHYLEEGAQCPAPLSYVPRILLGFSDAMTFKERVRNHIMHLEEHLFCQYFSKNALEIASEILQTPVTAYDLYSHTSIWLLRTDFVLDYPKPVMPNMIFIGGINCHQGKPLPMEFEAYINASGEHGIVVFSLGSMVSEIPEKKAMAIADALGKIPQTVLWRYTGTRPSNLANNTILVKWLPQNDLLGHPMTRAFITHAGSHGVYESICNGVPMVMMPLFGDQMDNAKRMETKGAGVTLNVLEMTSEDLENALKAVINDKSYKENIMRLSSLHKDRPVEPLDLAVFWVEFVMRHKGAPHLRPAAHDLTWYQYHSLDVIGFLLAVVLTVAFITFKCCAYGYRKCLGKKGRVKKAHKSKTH
# In short: (§3)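 Screening: 5 μg recombinant UGT protein (His-tag levels normalized) in Tris-HCl pH 7.4, 5 mM MgCl2, 5 mM saccharolactone, 2% DMSO to permeabilize membranes. Substrate at 100 or 200 μM, added in water. Started with 3 mM UDP-GlcUA, 60 min at 37°C, stopped with ethanol, then centrifuged. Glucuronide quantified by reversed-phase C18 HPLC against the substrate response; triplicates.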
# [4] = Drug metabolism in human duodenum microsomes assessed as glucuronidation activity at 0.1 mM for 60 mins in presence of 3 mM UDP-GlcUA; assay type: ADME, microsome; settings: 1 h, 100 µM; in short: as §1
# [5] = molecular target: T2, UDP-glucuronosyltransferase 1A9 (Homo sapiens, UniProt O60656); test: Activity of human recombinant UGT1A9 expressed in baculovirus-infected Sf9 cells assessed as glucuronidation activity per mg of protein at 100 to 200 uM after 60 mins in presence of 3 mM UDP-GlcUA; assay type: ADME; settings: sf9, 1 h; in short: as §3
# T2 sequence (O60656 whole entry): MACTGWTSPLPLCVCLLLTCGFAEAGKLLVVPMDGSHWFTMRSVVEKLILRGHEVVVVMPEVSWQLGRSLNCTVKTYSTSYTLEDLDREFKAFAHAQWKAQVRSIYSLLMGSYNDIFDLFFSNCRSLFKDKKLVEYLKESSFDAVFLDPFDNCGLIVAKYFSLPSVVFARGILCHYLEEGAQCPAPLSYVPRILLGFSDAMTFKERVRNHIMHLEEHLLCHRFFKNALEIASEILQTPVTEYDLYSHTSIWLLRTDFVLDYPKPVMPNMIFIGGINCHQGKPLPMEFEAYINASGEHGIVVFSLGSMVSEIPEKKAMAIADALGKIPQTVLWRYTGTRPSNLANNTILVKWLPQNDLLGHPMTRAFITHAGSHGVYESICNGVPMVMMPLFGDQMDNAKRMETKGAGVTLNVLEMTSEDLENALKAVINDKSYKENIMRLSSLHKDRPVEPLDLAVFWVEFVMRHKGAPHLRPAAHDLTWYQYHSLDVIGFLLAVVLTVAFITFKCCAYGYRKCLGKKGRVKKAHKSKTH
# [6] = molecular target: T3, UDP-glucuronosyltransferase 1A1 (Homo sapiens, UniProt P22309); test: Activity of human recombinant UGT1A1 expressed in baculovirus-infected Sf9 cells assessed as glucuronidation activity per mg of protein at 100 to 200 uM after 60 mins in presence of 3 mM UDP-GlcUA; assay type: ADME; settings: sf9, 1 h; in short: as §3
# T3 sequence (P22309 whole entry): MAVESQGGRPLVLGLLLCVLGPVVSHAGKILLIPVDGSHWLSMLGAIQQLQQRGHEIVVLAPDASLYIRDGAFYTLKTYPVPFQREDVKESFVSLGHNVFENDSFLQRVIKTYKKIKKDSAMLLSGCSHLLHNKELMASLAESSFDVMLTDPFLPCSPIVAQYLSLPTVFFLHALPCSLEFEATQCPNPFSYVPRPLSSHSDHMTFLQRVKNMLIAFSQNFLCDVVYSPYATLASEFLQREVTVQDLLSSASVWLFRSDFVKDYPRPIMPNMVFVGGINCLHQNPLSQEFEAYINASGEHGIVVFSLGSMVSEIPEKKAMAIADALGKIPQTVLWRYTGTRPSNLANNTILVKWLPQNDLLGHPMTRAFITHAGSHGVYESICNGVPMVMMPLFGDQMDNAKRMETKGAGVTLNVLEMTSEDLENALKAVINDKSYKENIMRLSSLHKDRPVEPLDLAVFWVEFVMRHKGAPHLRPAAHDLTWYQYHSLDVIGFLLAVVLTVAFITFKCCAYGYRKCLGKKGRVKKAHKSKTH
# [7] = Drug metabolism in human intestinal microsomes assessed as ratio of Vmax to Km for glucuronidation per mg of protein after 60 mins by Michaelis-Menten equation in presence of 3 mM UDP-GlcUA; assay type: ADME, Intestine, Microsome; settings: 1 h; in short: as §2
# [8] = system: Liver microsome; test: Drug metabolism in human liver microsomes assessed as glucuronidation activity at 0.2 mM for 60 mins by ESI-MS analysis in presence of 3 mM UDP-GlcUA; assay type: ADME; settings: 1 h, 200 µM
# In short: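 Single-donor liver or intestinal microsomes (20 μg total protein) incubated with 0.2 mM substrate and 3 mM UDP-GlcUA for 60 min at 37°C in Tris-HCl pH 7.4, MgCl2, saccharolactone, 2% DMSO. Ethanol stop, centrifuged, HPLC analysis; triplicates.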
Compound,Drug metabolism [1],Vmax [2],Drug metabolism [3],Drug metabolism [4],Drug metabolism [5],Drug metabolism [6],Vmax/Km [7],Drug metabolism [8]
CN(C)CCCNc1ccc2nnn3c4ccc(O)cc4c(=O)c1c23,metabolite_detected,0.386 nmol/min/mg,0.2 nmol/min/mg,metabolite_detected,0.2 nmol/min/mg,< 0.1 nmol/min/mg,5.4 µL/min,metabolite_detected
CCN(CC)CCNc1ccc2ncn3c4ccc(O)cc4c(=O)c1c23 [C-1311],metabolite_detected,0.156 nmol/min/mg,0.2 nmol/min/mg,metabolite_detected,0.2 nmol/min/mg,< 0.1 nmol/min/mg,5.2 µL/min,metabolite_detected
